Measurements reported in ChEMBL document CHEMBL1240327, “Small molecules enhance autophagy and reduce toxicity in Huntington's disease models” (Nat Chem Biol, 2007).
Calls of active or inactive are those of the source.

How the values were obtained:
Saccharomyces cerevisiae [1] = assay: Inhibition of 25 nM rapamycin-mediated cytostatic effect in yeast BY4742 at sub-lethal concentration after 48 to 96 hrs; assay type: functional, organism-based
Saccharomyces cerevisiae [2] = assay: Inhibition of rapamycin-mediated cytostatic effect in yeast RM11-1a after 48 to 96 hrs; assay type: functional
Saccharomyces paradoxus [3] = assay: Inhibition of rapamycin-mediated cytostatic effect in Saccharomyces paradoxus after 48 to 96 hrs; assay type: functional
Saccharomyces bayanus [4] = assay: Inhibition of rapamycin-mediated cytostatic effect in Saccharomyces bayanus after 48 to 96 hrs; assay type: functional
Saccharomyces mikatae [5] = assay: Inhibition of rapamycin-mediated cytostatic effect in Saccharomyces mikatae after 48 to 96 hrs; assay type: functional
Saccharomyces cerevisiae [6] = assay: Inhibition of 50 nM rapamycin-mediated cytostatic effect in yeast BY4742 after 48 to 96 hrs; assay type: functional, organism-based
[7] = biological target: Huntingtin (Mus musculus) (UniProt P42859); assay: Inhibition of EGFP-tagged huntingtin aggregation in Atg5-deficient MEF at 47 uM after 48 hrs by Western blot analysis
[8] = biological target: Huntingtin (Mus musculus) (UniProt P42859); assay: Inhibition of EGFP-tagged huntingtin aggregation in Atg5-deficient MEF at 43 uM after 48 hrs by […]
[9] = biological target: Huntingtin (Mus musculus) (UniProt P42859); assay: Inhibition of EGFP-tagged huntingtin aggregation in MEF harboring Atg5 gene at 47 uM after 48 hrs by Western blot analysis
COS-7 [10] = assay: Effect on ATg5 level in african green monkey COS7 cells at 43 uM after 24 hrs by immunoblotting; assay type: functional, cell-based; settings: Chlorocebus aethiops
Drosophila melanogaster [11] = assay: Toxicity against Drosophila melanogaster Huntington's disease model at 200 uM; assay type: organism-based; settings: in vivo
[12] = biological target: Huntingtin (Mus musculus) (UniProt P42859); assay: Inhibition of EGFP-tagged huntingtin aggregation in MEF harboring Atg5 gene at 43 uM after 48 hrs by Western blot analysis
Drosophila melanogaster [13] = assay: Neuroprotective activity in Drosophila melanogaster Huntington's disease model harboring huntington protein mutant assessed as protection against neurodegeneration at 200 uM; assay type: functional, organism-based
HeLa [14] = assay: Increase in MAP1LC3 level in bafilomycin A1-treated human HeLa cells at 43 uM treated fro 24 hrs before bafilomycin A1 challenge by immunoblotting analysis; assay type: functional, cell-based
Procedure, shortened: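 HeLa cells stably expressing EGFP-LC3 were pretreated with compound for 24 h, then given 200 nM bafilomycin A1 for 4 h. EGFP-LC3-II was measured by anti-EGFP immunoblot with densitometry relative to actin, from three independent experiments.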

Saccharomyces paradoxus [15] = assay: Enhancement of rapamycin-mediated cytostatic effect in Saccharomyces paradoxus after 48 to 96 hrs; assay type: functional
[16] = biological target: Serine/threonine-protein kinase mTOR (Homo sapiens) (UniProt P42345); assay: Inhibition of mTOR phosphorylation expressed in african green monkey COS7 cells at 43 uM by Western blot analysis; assay type: cell-based; settings: COS-7
[17] = biological target: Huntingtin (Homo sapiens) (UniProt P42858); assay: Inhibition of EGFP-tagged huntingtin expressed in african green monkey COS7 cells assessed as protection against protein-induced cell death at 43 uM after 48 hrs […]; assay type: cell-based; settings: COS-7
Chain of Huntingtin (Homo sapiens) (P42858 whole entry): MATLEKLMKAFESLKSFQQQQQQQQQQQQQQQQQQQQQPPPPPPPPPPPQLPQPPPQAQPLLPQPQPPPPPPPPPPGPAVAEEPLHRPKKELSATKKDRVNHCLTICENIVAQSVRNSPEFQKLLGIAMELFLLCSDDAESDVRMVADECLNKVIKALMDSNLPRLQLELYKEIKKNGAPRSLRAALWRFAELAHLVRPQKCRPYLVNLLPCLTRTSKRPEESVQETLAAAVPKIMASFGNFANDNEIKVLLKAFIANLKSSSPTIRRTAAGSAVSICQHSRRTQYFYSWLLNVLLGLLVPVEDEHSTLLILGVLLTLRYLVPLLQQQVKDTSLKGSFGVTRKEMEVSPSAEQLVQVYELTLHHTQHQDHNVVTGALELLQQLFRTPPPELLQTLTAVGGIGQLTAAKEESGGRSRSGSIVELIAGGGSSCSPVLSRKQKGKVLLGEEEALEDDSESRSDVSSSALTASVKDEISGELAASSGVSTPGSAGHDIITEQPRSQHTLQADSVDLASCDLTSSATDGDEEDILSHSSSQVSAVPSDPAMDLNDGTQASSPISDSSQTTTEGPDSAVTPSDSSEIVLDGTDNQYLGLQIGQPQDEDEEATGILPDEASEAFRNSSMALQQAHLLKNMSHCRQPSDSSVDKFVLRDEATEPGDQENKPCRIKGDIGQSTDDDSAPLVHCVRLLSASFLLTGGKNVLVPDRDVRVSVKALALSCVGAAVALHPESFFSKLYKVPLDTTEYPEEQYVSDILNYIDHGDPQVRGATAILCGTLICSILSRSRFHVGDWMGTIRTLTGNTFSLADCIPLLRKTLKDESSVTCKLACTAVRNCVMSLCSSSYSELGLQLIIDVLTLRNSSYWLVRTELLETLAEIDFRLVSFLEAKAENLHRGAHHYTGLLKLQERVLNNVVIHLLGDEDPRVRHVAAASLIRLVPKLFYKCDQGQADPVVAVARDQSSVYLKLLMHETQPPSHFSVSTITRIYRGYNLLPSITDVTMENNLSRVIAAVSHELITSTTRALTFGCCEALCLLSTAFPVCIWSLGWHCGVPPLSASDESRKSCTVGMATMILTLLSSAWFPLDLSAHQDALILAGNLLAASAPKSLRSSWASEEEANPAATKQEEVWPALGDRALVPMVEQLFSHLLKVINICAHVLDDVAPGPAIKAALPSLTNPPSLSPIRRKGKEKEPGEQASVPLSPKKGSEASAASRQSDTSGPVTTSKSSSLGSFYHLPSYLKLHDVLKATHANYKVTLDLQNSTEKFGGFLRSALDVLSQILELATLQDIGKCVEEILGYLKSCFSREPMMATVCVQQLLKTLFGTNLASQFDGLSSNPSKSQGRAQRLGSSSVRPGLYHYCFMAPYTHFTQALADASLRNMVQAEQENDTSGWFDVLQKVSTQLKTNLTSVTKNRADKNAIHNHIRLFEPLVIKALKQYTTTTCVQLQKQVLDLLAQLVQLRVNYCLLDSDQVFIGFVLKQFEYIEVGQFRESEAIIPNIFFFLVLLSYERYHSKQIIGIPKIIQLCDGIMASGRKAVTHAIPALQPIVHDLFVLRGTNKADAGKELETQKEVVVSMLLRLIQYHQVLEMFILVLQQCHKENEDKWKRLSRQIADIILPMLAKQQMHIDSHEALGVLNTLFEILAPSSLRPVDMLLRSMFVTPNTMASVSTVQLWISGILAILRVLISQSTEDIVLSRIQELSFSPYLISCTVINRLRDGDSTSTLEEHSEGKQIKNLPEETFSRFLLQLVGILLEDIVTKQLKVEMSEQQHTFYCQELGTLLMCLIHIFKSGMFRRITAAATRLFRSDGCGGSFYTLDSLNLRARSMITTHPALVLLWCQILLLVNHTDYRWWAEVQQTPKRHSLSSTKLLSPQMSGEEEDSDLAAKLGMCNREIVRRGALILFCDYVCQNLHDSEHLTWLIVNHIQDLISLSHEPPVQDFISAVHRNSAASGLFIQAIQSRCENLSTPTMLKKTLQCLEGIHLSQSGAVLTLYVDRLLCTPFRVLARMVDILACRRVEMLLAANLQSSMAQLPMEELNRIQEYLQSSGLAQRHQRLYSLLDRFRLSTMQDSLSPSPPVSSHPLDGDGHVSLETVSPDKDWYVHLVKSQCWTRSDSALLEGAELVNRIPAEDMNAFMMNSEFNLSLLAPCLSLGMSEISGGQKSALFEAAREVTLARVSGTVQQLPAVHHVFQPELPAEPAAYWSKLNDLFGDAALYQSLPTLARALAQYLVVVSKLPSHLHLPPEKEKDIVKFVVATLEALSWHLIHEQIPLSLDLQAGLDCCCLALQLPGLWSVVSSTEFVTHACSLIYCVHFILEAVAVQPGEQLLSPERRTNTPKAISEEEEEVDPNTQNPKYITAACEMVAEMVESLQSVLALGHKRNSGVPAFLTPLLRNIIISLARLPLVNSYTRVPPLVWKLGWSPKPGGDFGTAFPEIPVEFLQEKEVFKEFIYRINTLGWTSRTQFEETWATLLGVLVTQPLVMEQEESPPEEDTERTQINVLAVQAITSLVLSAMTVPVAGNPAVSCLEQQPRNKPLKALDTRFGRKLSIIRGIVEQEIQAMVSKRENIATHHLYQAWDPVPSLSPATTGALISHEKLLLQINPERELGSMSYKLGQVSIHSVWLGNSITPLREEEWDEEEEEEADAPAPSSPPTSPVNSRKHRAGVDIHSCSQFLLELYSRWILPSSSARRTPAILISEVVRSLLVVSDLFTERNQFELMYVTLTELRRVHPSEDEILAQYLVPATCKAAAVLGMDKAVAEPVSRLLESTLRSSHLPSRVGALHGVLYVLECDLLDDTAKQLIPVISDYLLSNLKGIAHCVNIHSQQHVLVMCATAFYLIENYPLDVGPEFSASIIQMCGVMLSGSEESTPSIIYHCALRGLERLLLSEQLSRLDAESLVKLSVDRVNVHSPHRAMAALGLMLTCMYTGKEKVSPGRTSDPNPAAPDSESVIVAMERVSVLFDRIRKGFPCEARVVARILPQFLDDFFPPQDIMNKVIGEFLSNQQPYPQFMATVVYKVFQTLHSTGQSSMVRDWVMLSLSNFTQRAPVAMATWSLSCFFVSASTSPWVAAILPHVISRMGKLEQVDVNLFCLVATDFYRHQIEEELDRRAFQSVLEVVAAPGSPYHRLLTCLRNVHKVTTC
Procedure, shortened: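 COS-7 cells transfected 4 h with EGFP-tagged huntingtin exon 1 (74 polyQ), then treated for 48 h. About 200 EGFP-positive cells were scored by fluorescence microscopy for aggregates; DAPI-stained nuclei with apoptotic morphology were counted as dead. Triplicate, scorer blinded. Results given as odds ratios vs DMSO (set to 1) with 95 % CI by logistic regression.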

HeLa [18] = assay: Induction of autophagy in human HeLa cells harboring MAP1LC3 gene at 43 uM after 24 hrs by DAPI staining-based fluorescence microscopy; assay type: functional, cell-based
Procedure, shortened: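 Stable EGFP-LC3 HeLa cells treated 24 h. EGFP-positive autophagic vesicles were imaged by confocal microscopy with DAPI nuclear counterstain.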

PC-12 [19] = assay: Enhancement of autophagy in rat PC12 cells assessed as decrease in alpha-synuclein A53T mutant level at 47 uM by immunoblotting; assay type: functional, cell-based
Procedure, shortened: (§1)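 Stable PC12 line with doxycycline-inducible HA-tagged A53T α-synuclein; induced with 1 μg/ml doxycycline for 48 h, then doxycycline removed. Compounds added during the 24 h switch-off period, from 5 mg ml⁻¹ DMSO stock diluted 1:20000, 1:4000 or 1:400. HA immunoblot, densitometry relative to actin; control set to 100 %; three independent experiments, factorial ANOVA.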

[20] = Cytotoxicity against african green monkey COS7 cells at 43 uM after 24 hrs by FACS analysis; assay type: cell-based; settings: chlorocebus aethiops, cos-7, 24 h
PC-12 [21] = assay: Enhancement of autophagy in rat PC12 cells assessed as decrease in alpha-synuclein A53T mutant level at 43 uM by immunoblotting; assay type: functional, cell-based; procedure, shortened: as §1
[22] = biological target: Huntingtin (Homo sapiens) (UniProt P42858); assay: Inhibition of EGFP-tagged huntingtin aggregation expressed in african green monkey COS7 cells at 43 uM after 24 hrs by […] in presence of 0.2 uM rapamycin; assay type: cell-based; settings: COS-7
Saccharomyces mikatae [23] = assay: Enhancement of rapamycin-mediated cytostatic effect in Saccharomyces mikatae after 48 to 96 hrs; assay type: functional
COS-7 [24] = assay: Effect on ATg12 level in african green monkey COS7 cells at 43 uM after 24 hrs by immunoblotting; assay type: functional, cell-based; settings: Chlorocebus aethiops
COS-7 [25] = assay: Effect on ATg7 level in african green monkey COS7 cells at 43 uM after 24 hrs by immunoblotting; assay type: functional, cell-based; settings: Chlorocebus aethiops
Saccharomyces cerevisiae [26] = assay: Enhancement of rapamycin-mediated cytostatic effect in yeast RM11-1a after 48 to 96 hrs; assay type: functional
PC-12 [27] = assay: Enhancement of rapamycin-induced clearance of alpha-synuclein A53T mutant protein in rat PC12 cells at 43 uM after 8 hrs by immunoblotting; assay type: functional, cell-based
Procedure, shortened: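 Inducible PC12 A53T α-synuclein line (1 μg/ml doxycycline, 48 h, then switched off). Compound given alone or with 0.2 μM rapamycin over an 8 h switch-off period. Read-out is anti-HA immunoblot with densitometry relative to actin, n=3, control as 100 %.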

COS-7 [28] = assay: Increase in conjugated Atg12-Atg5 level in african green monkey COS7 cells at 43 uM after 24 hrs by immunoblotting; assay type: functional, cell-based; settings: Chlorocebus aethiops
[29] = biological target: Huntingtin (Homo sapiens) (UniProt P42858); assay: Inhibition of EGFP-tagged huntingtin aggregation expressed in african green monkey COS7 cells at 43 uM after 48 hrs by […]; assay type: cell-based; settings: COS-7
COS-7 [30] = assay: Effect on ATg6 level in african green monkey COS7 cells at 43 uM after 24 hrs by immunoblotting; assay type: functional, cell-based; settings: Chlorocebus aethiops
Saccharomyces cerevisiae [31] = assay: Enhancement of 20 nM rapamycin-mediated cytostatic effect in yeast BY4742 after 48 to 96 hrs; assay type: functional, organism-based
HeLa [32] = assay: Inhibition of proteasome activity in human HeLa cells assessed as induction of ubiquitinG76V-EGFP reporter level at 43 uM after 24 hrs by immunoblotting
Saccharomyces bayanus [33] = assay: Enhancement of rapamycin-mediated cytostatic effect in Saccharomyces bayanus after 48 to 96 hrs; assay type: functional
PC-12 [34] = assay: Enhancement of autophagy in rat PC12 cells assessed as decrease in alpha-synuclein A53T mutant level at 5 mg/ml by densitometry; assay type: functional, cell-based; procedure, shortened: as §1

COc1ccc(C[C@H]2NC[C@H](O)[C@H]2OC(C)=O)cc1
inactive: inhibition (Saccharomyces cerevisiae [1])

S=C(S)OC1CC2CC1C1CCCC21 (centres undefined)
active: inhibition (Saccharomyces cerevisiae [2]) | inhibition (Saccharomyces paradoxus [3]) | inhibition (Saccharomyces bayanus [4]) | inhibition (Saccharomyces mikatae [5])
0.412 µM: EC50 (Saccharomyces cerevisiae [6])

C/C(=C/C(=O)c1ccc(Cl)cc1)Nc1cccc(O)c1
17.4 µM: EC50 (Saccharomyces cerevisiae [31])
inactive: inhibition [7] | inhibition [9] | Activity (COS-7 [10]) | inhibition [16] | Activity (COS-7 [24]) | Activity (COS-7 [25]) | Activity (COS-7 [28]) | Activity (COS-7 [30]) | inhibition (HeLa [32])
Non-toxic: Activity (Drosophila melanogaster [11]) | Activity [20]
active: inhibition [8] | inhibition [12] | Activity (Drosophila melanogaster [13]) | Activity (HeLa [14]) | Activity (Saccharomyces paradoxus [15]) | inhibition [17] | Activity (HeLa [18]) | Activity (PC-12 [19]) | Activity (PC-12 [21]) | inhibition [22] | Activity (Saccharomyces mikatae [23]) | Activity (Saccharomyces cerevisiae [26]) | Activity (PC-12 [27]) | inhibition [29] | Activity (Saccharomyces bayanus [33]) | Activity (PC-12 [34])
